Drawing on ChEMBL document CHEMBL1123839, “5-Acyl-3-substituted-benzofuran-2(3H)-ones as potential antiinflammatory agents” (1987), this text covers Reduction for 15 compounds.

Common to all, as to assay type: functional
The species named for test [1] is Cavia porcellus. Briefly: Tested for effect on the production of cyclooxygenase (COX) metabolite, TXB2 of arachidonic acid in guinea pig peritoneal polymorphonuclear neutrophils at 30 uM concentration. A digest of the protocol:
(§1)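 Guinea pig peritoneal PMNs were incubated with [14C]arachidonic acid and stimulated with calcium ionophore A23187. Compounds were tested at 30 μM in 0.1 N NaOH–Krebs Ringer bicarbonate buffer. Radiolabeled cyclooxygenase and lipoxygenase products were identified by HPLC and GC-MS, separated by TLC and quantified by automatic scanning.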

The species entered for test [2] is Cavia porcellus. The test can be described thus: Tested for effect on the production of cyclooxygenase (COX) metabolite, PGF2-alpha (prostaglandin F2-alpha) of arachidonic acid in guinea pig peritoneal polymorphonuclear neutrophils at 30 uM concentration. The gist of the method: as §1
The species named for test [3] is Cavia porcellus. Briefly: Tested for effect on the production of Lipoxygenase (LO) metabolite, 5-HETE in guinea pig peritoneal polymorphonuclear neutrophils at 30 uM concentration. The gist of the method: as §1
The species named for test [4] is Rattus norvegicus. The test can be described thus: Antiinflammatory activity was assessed improvement of adjuvant induced arthritis in rats, determined by joint mobility of the paw. Details: concentration or dose not given beside the values. A digest of the protocol:
(§2)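 Adjuvant arthritis was induced in female Sprague–Dawley rats (150–170 g, groups of six) by right-hind-paw plantar injection of killed tubercle bacillus in paraffin. Treatment was 33 mg/kg orally, daily for 14 days, starting the day before adjuvant. Joint involvement was scored as the angle through which the hind paws moved easily, given as percent change versus nontreated controls.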

The test system of test [5] is Rattus norvegicus. The test can be described thus: Antiinflammatory activity was assessed by the ability to improve the adjuvant induced arthritis in right primary lesion in rats at oral doses, 33 mg/kg (volume change in the injected paw measured from day 0 to day 8). The gist of the method:
(§3)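 Female Sprague–Dawley rats (150–170 g), six per group. Arthritis induced by subcutaneous plantar injection of 0.125 mg killed tubercle bacillus in liquid paraffin into the right hind paw. Dosing was 33 mg/kg orally, daily for 14 days, starting the day before adjuvant. Paw volumes were measured by mercury plethysmography every 2–3 days over 18 days. Primary lesion: right paw, days 0–8. Secondary lesions: right and left (uninjected) paws, days 9–18. Areas under the time-course curves were compared with controls by ANOVA.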

For test [6], the system named is Rattus norvegicus. Briefly: Antiinflammatory activity was assessed by the ability to improve the adjuvant induced arthritis in left secondary lesion in rats at oral doses, 33 mg/kg (volume change in the injected paw measured from day 9 to day 18).
The species named for test [7] is Cavia porcellus. The test can be described thus: Tested for effect on the production of cyclooxygenase (COX) metabolite, PGE-2 (prostaglandin E2) of arachidonic acid in guinea pig peritoneal polymorphonuclear neutrophils at 30 uM concentration. The gist of the method: as §1
The species named for test [8] is Cavia porcellus. Briefly: Tested for effect on the production of Lipoxygenase (LO) metabolite, 5,12-diHETE in guinea pig peritoneal polymorphonuclear neutrophils at 30 uM concentration. The gist of the method: as §1
In test [9] the test system is Rattus norvegicus. The test can be described thus: Ability to improve the adjuvant induced arthritis in right secondary lesion in rats at oral doses, 33 mg/kg. A digest of the protocol:
as §3

The subject of test [10] is Rattus norvegicus. The test can be described thus: Antiinflammatory activity was assessed by the ability to improve the adjuvant induced arthritis in left secondary lesion in rats at oral doses, 33 mg/kg (volume change in the uninjected paw measured from day 9 to day 18). A digest of the protocol:
as §3

The test system of test [11] is Rattus norvegicus. Briefly: Antiinflammatory activity was assessed by the ability to improve the adjuvant induced arthritis rats was determined by joint mobility of the paw at oral doses, 33 mg/kg. A digest of the protocol:
as §2

Test [12] is filed under the species Cavia porcellus. The test can be described thus: Tested for effect on the production of Lipoxygenase (LO) metabolite, 5,12-diHETE in guinea pig peritoneal polymorphonuclear neutrophils at 30 uM concentration; ND = no data. The gist of the method:
as §1

For test [13], the species on record is Cavia porcellus. Briefly: Tested for effect on the production of Lipoxygenase (LOX) metabolite, 5-HETE in guinea pig peritoneal polymorphonuclear neutrophils at 30 uM concentration. The gist of the method:
as §1

For test [14], the species on record is Rattus norvegicus. The test can be described thus: Antiinflammatory activity was assessed by the ability to improve the adjuvant induced arthritis in left secondary lesion in rats (volume change in the […] to day 18).
Test [15] is filed under the species Rattus norvegicus. The test can be described thus: Antiinflammatory activity was assessed by the ability to improve the adjuvant induced arthritis in right secondary lesion in rats (volume change in the injected paw measured from day 9 to day 18). The gist of the method:
as §3

For test [16], the species on record is Rattus norvegicus. Briefly: Antiinflammatory activity was assessed by the ability to improve the adjuvant induced arthritis in right primary lesion in rats(volume change in the injected paw measured from day 0 to day 8). The gist of the method: as §3

Turning to `CC(C(=O)O)c1cc(C(=O)c2ccccc2)ccc1O` (stereo unspecified), the Reduction is listed as 75% in the test listed under Cavia porcellus [1]; 52% in the test listed under Cavia porcellus [2]; -27% in the test listed under Cavia porcellus [3]; 38% in the test filed under Rattus norvegicus [4]; 30% in the test on Rattus norvegicus [5]; 61% in the test with Rattus norvegicus [6]. In addition, the Reduction in the test filed under Cavia porcellus [7] was 77%; in the test filed under Cavia porcellus [8], -55%; with Rattus norvegicus [9] it was 37%.
In the case of `O=C(O)Cc1cc(C(=O)c2cccs2)ccc1O`, the Reduction in the test with Rattus norvegicus [10] was 10%; in the test filed under Cavia porcellus [1] it was 89%; in the test listed under Cavia porcellus [2], 74%; in the test filed under Cavia porcellus [3], -72%; in the test listed under Rattus norvegicus [4], 1%; in the test with Rattus norvegicus [5] it was 11%. Besides, the Reduction in the test listed under Cavia porcellus [7] is 74%; in the test filed under Cavia porcellus [8] it was -62%; in the test on Rattus norvegicus [9] it was 20%.
Regarding `O=C1Oc2ccc(C(=O)c3cccs3)cc2/C1=C/c1ccc(C(F)(F)F)cc1`, the Reduction amounted to 95% in the test filed under Cavia porcellus [1]; 67% in the test listed under Cavia porcellus [2]; 67% in the test listed under Cavia porcellus [3]; 4% in the test listed under Rattus norvegicus [4]; 3% with Rattus norvegicus [5]; 15% in the test with Rattus norvegicus [6]. In addition, the Reduction stood at 79% in the test filed under Cavia porcellus [7], 68% in the test filed under Cavia porcellus [8] and 19% in the test on Rattus norvegicus [9].
For the compound `C=CCc1cc(C(=O)c2cccs2)cc2c1OC(=O)C2C` (stereo unspecified), the Reduction in the test filed under Cavia porcellus [1] worked out at 93%; in the test listed under Cavia porcellus [2] it was 77%; in the test filed under Cavia porcellus [3] it was 14%; in the test filed under Rattus norvegicus [4], 5%; with Rattus norvegicus [5], 1%; in the test on Rattus norvegicus [6], 17%. Moreover, the Reduction in the test listed under Cavia porcellus [7] is given as 88%; in the test listed under Cavia porcellus [8], -24%; in the test with Rattus norvegicus [9], 6%.
In the case of `CC1C(=O)Oc2ccc(C(=O)c3ccc(F)cc3)cc21` (stereo unspecified), the Reduction was 76% in the test listed under Cavia porcellus [1]; 47% in the test listed under Cavia porcellus [2]; 6% in the test listed under Cavia porcellus [3]; -1% in the test listed under Rattus norvegicus [4]; 5% in the test with Rattus norvegicus [5]; 31% in the test on Rattus norvegicus [6]. For the same compound, the Reduction in the test filed under Cavia porcellus [7] is reported as 46%; in the test listed under Cavia porcellus [8], -25%; in the test on Rattus norvegicus [9], 10%.
On to `CCC(CC)(C(=O)O)c1cc(C(=O)c2cccs2)ccc1O`, for which the Reduction in the test filed under Cavia porcellus [1] was 90%; in the test filed under Cavia porcellus [2], 50%; in the test filed under Cavia porcellus [3], -21%; in the test filed under Rattus norvegicus [4] it was 38%; with Rattus norvegicus [5], 6%; with Rattus norvegicus [6], 45%. In addition, the Reduction is given as 54% in the test filed under Cavia porcellus [7], -18% in the test listed under Cavia porcellus [8] and 22% in the test with Rattus norvegicus [9].
`CCCCC1C(=O)Oc2ccc(C(=O)c3cccs3)cc21` (stereo unspecified): the Reduction is given as 89% in the test listed under Cavia porcellus [1]; 62% in the test listed under Cavia porcellus [2]; 73% in the test filed under Cavia porcellus [3]; -1% in the test filed under Rattus norvegicus [4]; 4% in the test on Rattus norvegicus [5]; -55% with Rattus norvegicus [6]. The Reduction in the test listed under Cavia porcellus [7] is reported as 68%; in the test listed under Cavia porcellus [8], 61%; in the test on Rattus norvegicus [9] it was -22%.
As for `CCC1(CC)C(=O)Oc2ccc(C(=O)c3cccs3)cc21`, the Reduction is reported as 90% in the test listed under Cavia porcellus [1]; 48% in the test listed under Cavia porcellus [2]; 2% in the test filed under Cavia porcellus [3]; 23% in the test filed under Rattus norvegicus [4]; 18% in the test with Rattus norvegicus [5]; 41% in the test with Rattus norvegicus [6]. Moreover, the results for the Reduction in the test listed under Cavia porcellus [7], in the test listed under Cavia porcellus [8] and in the test with Rattus norvegicus [9] were 62%, -7% and 17%, respectively.
`O=C1Oc2ccc(C(=O)c3cccs3)cc2/C1=C/c1ccccc1`: the Reduction with Rattus norvegicus [11] is 46%; in the test filed under Cavia porcellus [1], 92%; in the test filed under Cavia porcellus [2] it was 60%; in the test filed under Cavia porcellus [3], -18%; with Rattus norvegicus [5] it was 21%; in the test with Rattus norvegicus [6] it was 76%. The Reduction in the test filed under Cavia porcellus [7] is 81%; in the test listed under Cavia porcellus [8] it was -10%; in the test on Rattus norvegicus [9] it was 48%.
For the compound `C=CCOc1ccc(C(=O)c2cccs2)cc1C(C)C(=O)O` (stereo unspecified), the Reduction in the test filed under Cavia porcellus [12] was -21%; in the test listed under Cavia porcellus [1] it was 62%; in the test filed under Cavia porcellus [2], 11%; in the test listed under Cavia porcellus [3], -25%; in the test filed under Rattus norvegicus [4], -14%; in the test with Rattus norvegicus [5] it was 18%. Further, the results for the Reduction in the test with Rattus norvegicus [6], in the test listed under Cavia porcellus [7] and with Rattus norvegicus [9] were 3%, 6% and -8%, respectively.
As to `CC(C(=O)O)c1cc(C(=O)c2ccco2)ccc1O` (stereo unspecified), the Reduction is recorded as 87% in the test filed under Cavia porcellus [1]; 61% in the test listed under Cavia porcellus [2]; -14% in the test listed under Cavia porcellus [3]; 7% in the test listed under Rattus norvegicus [4]; -31% in the test with Rattus norvegicus [5]; 13% with Rattus norvegicus [6]. In addition, the Reduction in the test listed under Cavia porcellus [7] is 87%; in the test filed under Cavia porcellus [8] it was -17%; with Rattus norvegicus [9], -5%.
Turning to `O=C(c1ccc2c(c1)C(C(=O)Nc1ccccc1)C(=O)O2)c1cccs1` (stereo unspecified), the Reduction in the test filed under Cavia porcellus [1] is recorded as 93%; in the test listed under Cavia porcellus [2], 86%; in the test filed under Cavia porcellus [3], 94%; in the test listed under Rattus norvegicus [4] it was 1%; in the test with Rattus norvegicus [5], 8%; in the test with Rattus norvegicus [6] it was 25%. In addition, the Reduction in the test filed under Cavia porcellus [7] came to 93%; in the test listed under Cavia porcellus [8], 85%; with Rattus norvegicus [9] it was 6%.
As for `CC1C(=O)Oc2ccc(C(=O)c3cccs3)cc21` (stereo unspecified), the Reduction in the test listed under Cavia porcellus [1] worked out at 67%; in the test filed under Cavia porcellus [2], 15%; in the test filed under Cavia porcellus [3], 37%; in the test filed under Rattus norvegicus [4], 31%; with Rattus norvegicus [5], 31%; in the test with Rattus norvegicus [6], 48%. For the same compound, the Reduction in the test filed under Cavia porcellus [7] is recorded as 61%; in the test listed under Cavia porcellus [8], 39%; in the test with Rattus norvegicus [9] it was 40%.
For the compound `NC1=NN(c2cccc(C(F)(F)F)c2)CC1` [BW-755C], the Reduction in the test filed under Cavia porcellus [1] was determined as 90%; in the test listed under Cavia porcellus [13], 45%; in the test filed under Cavia porcellus [2], 82%; in the test filed under Cavia porcellus [7], 79%; in the test filed under Cavia porcellus [8], 40%.
Turning to `COc1ccc2c(c1)c(CC(=O)O)c(C)n2C(=O)c1ccc(Cl)cc1` [INDOMETHACIN], the Reduction is 91% in the test filed under Cavia porcellus [1]; 70% in the test filed under Cavia porcellus [2]; -12% in the test filed under Cavia porcellus [3]; 91% in the test listed under Rattus norvegicus [4]; 84% in the test listed under Cavia porcellus [7]; 77% in the test filed under Rattus norvegicus [14]. In addition, the Reduction in the test listed under Cavia porcellus [8] was -81%; in the test listed under Rattus norvegicus [15], 56%; in the test filed under Rattus norvegicus [16], 37%.
